Results taken from ChEMBL document CHEMBL5230179, “Novel irreversible peptidic inhibitors of transglutaminase 2” (RSC Med Chem, 2023).
Calls of active or inactive are those of the source. The calls are words filed in the database; no cut-off is given here.

How the values were obtained:
[1] = target: T1, Protein-glutamine gamma-glutamyltransferase (Homo sapiens, UniProt P21980); assay: Irreversible inhibition of recombinant human TG2 expressed in Escherichia coli BL21 assessed as inhibition constant using AL5 as substrate by continuous chromogenic assay
T1 sequence (P21980 whole entry): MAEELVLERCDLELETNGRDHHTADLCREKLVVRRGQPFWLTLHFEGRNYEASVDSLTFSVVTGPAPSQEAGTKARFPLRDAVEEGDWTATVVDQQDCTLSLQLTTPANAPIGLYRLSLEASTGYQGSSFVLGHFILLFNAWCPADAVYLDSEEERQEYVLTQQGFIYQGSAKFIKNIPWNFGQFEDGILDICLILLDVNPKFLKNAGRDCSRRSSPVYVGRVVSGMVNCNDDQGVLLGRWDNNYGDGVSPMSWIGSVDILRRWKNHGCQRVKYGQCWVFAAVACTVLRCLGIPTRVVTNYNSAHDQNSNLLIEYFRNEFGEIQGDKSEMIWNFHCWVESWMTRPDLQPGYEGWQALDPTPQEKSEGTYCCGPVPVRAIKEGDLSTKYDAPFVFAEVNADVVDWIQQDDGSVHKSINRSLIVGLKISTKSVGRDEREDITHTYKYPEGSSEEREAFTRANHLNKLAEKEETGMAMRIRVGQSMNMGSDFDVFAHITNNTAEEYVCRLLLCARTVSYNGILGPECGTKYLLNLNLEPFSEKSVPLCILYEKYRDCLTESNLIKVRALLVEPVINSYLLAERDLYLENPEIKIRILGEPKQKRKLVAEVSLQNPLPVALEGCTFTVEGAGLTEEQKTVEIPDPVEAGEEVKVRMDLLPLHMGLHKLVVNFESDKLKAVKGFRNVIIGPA
Summary of the method: (§1)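 Human TG2 expressed and purified from E. coli BL21; AL5 (Cbz-Glu(γ-p-nitrophenyl ester)-Gly-OH) hydrolysis read at 405 nm for 20 min at 25 °C under Kitz–Wilson conditions; final 100 µM AL5, 50 mM MOPS pH 6.9, 7.5 mM CaCl2, 5 mU/mL TG2, <5% DMSO; ≥4 inhibitor levels; rate constants fitted by saturation model against [I]/α (α = 1 + [S]/KM) for kinact and KI.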

[2] = target: T2, Protein-glutamine gamma-glutamyltransferase (Homo sapiens) (UniProt P21980); assay: Irreversible inhibition of recombinant human TG2 expressed in Escherichia coli BL21 assessed as Kinact using AL5 as substrate by continuous chromogenic assay; summary of the method: as §1
T2 sequence (whole entry): T1 sequence (P21980 whole entry)

[3] = target: T2, Protein-glutamine gamma-glutamyltransferase (Homo sapiens); assay: Irreversible inhibition of recombinant human TG2 expressed in Escherichia coli BL21 assessed as ratio of Kinact/Ki using AL5 as substrate by continuous chromogenic assay; summary of the method: as §1
[4] = target: T2, Protein-glutamine gamma-glutamyltransferase (Homo sapiens); assay: Irreversible inhibition of recombinant human TG2 expressed in Escherichia coli BL21 assessed as ratio of Kinact/Ki using AL5 as substrate by linear regression analysis
Summary of the method: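 Same TG2/AL5 continuous 405 nm assay (100 µM AL5, 5 mU/mL TG2, 50 mM MOPS, 7.5 mM CaCl2, 25 °C, 20 min); where saturation was not reached, rate constants of the lowest 3 inhibitor concentrations fitted by linear regression, slope taken as kinact/KI.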

[5] = Apparent permeability from apical to basolateral side in MDCK-MDR1 cells; type: ADME, cell-based, Canis lupus familiaris; conditions: dog
[6] = Apparent permeability from basolateral to apical side in MDCK-MDR1 cells; type: ADME, cell-based, Canis lupus familiaris; conditions: dog
MDR1 = assay: Efflux ratio of apparent permeability in MDCK-MDR1 cells; type: ADME, cell-based, Canis lupus familiaris; conditions: dog
[7] = Lipophilicity, logP of the compound; type: physicochemical; conditions: octanol/water
SCC-13 [8] = assay: Antiproliferative activity against human SCC-13 cells assessed as dose-dependent inhibition at 25 to 100 uM incubated for 48 hrs by Coulter cell counter analysis; type: functional, cell-based; conditions: dose 25-100 µM
SCC-13 [9] = assay: Inhibition of cell invasion in human SCC-13 cells at 10 to 50 uM measured over 20 hrs by DAPI staining based fluorescence microscopic analysis; type: functional; conditions: dose 10-50 µM
Summary of the method: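 Matrigel-coated inserts (8-µm pores); 20,000 SCC-13 cells seeded in upper chamber in growth medium with 1% FCS, lower chamber 10% FCS; invasion followed over 0–20 h; membrane fixed in 4% paraformaldehyde, nuclei DAPI-stained, cells on lower surface counted by fluorescence microscopy.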

Row | Compound | Ki [1] [µM] | Kinact [2] [min⁻¹] | Ratio [3] | other results
1 | C=CC(=O)NCCCC[C@H](NC(=O)OCc1ccccc1)C(=O)N1CCN(C(=O)[C@@H](C)NC(=O)c2cccc3ccccc23)CC1 | 1.3 | 0.75 | 590 10^3/M/min | 
2 | C=CC(=O)NCCCC[C@H](NC(=O)Cc1ccccc1C)C(=O)N1CCN(C(=O)[C@@H](Cc2ccccc2)NC(=O)c2cccc3ccccc23)CC1 |  |  |  | Ratio [4]: 238 10^3/M/min
3 | C=CC(=O)NCCCC[C@H](NC(=O)OCc1ccccc1)C(=O)N1CCN(C(=O)[C@H](CC(C)C)NC(=O)c2cccc3ccccc23)CC1 | 12.8 | 3.1 | 240 10^3/M/min | 
4 | C=CC(=O)NCCCC[C@H](NC(=O)OCc1ccccc1)C(=O)N1CCN(C(=O)[C@@H](NC(=O)c2cccc3ccccc23)C(C)CC)CC1 (some centres undefined) | 8.1 | 2.4 | 300 10^3/M/min | 
5 | C=CC(=O)NCCCC[C@H](NC(=O)Cc1ccccc1F)C(=O)N1CCN(C(=O)[C@H](C)NC(=O)c2cccc3ccccc23)CC1 | 3.3 | 1.68 | 502 10^3/M/min | 
6 | C=CC(=O)NCCCC[C@H](NC(=O)Cc1ccccc1Br)C(=O)N1CCN(C(=O)[C@@H](C)NC(=O)c2cccc3ccccc23)CC1 |  |  | 209 10^3/M/min | 
7 | C=CC(=O)NCCCC[C@H](NC(=O)Cc1ccccc1C)C(=O)N1CCN(C(=O)[C@H](Cc2ccccc2)NC(=O)c2cccc3ccccc23)CC1 | 8.8 | 1.51 | 171 10^3/M/min | 
8 | C=CC(=O)NCCCC[C@H](NC(=O)OCc1ccccc1)C(=O)N[C@@H](C(=O)N1CCN(C(=O)c2cccc3ccccc23)CC1)C(C)C | 3.4 | 0.22 | 65 10^3/M/min | 
9 | C=CC(=O)NCCCC[C@H](NC(=O)OCc1ccccc1)C(=O)N1CCN(C(=O)[C@H](NC(=O)c2cccc3ccccc23)C(C)C)CC1 | 1.3 | 0.75 | 595 10^3/M/min | 
10 | C=CC(=O)NCCCC[C@H](NC(=O)Cc1ccccc1Cl)C(=O)N1CCN(C(=O)[C@H](Cc2ccccc2)NC(=O)c2cccc3ccccc23)CC1 | 1.6 | 0.25 | 155 10^3/M/min | 
11 | C=CC(=O)NCCCC[C@H](NC(=O)OCc1ccccc1)C(=O)N[C@H](C(=O)N1CCN(C(=O)c2cccc3ccccc23)CC1)C(C)C | 5.1 | 0.29 | 56 10^3/M/min | 
12 | C=CC(=O)NCCCC[C@H](NC(=O)OCc1ccccc1)C(=O)N1CCN(C(=O)[C@@H](CC(C)C)NC(=O)c2cccc3ccccc23)CC1 | 4.4 | 1.4 | 330 10^3/M/min | 
13 | C=CC(=O)NCCCC[C@H](NC(=O)OCc1ccccc1)C(=O)NCC(=O)N1CCN(C(=O)c2cccc3ccccc23)CC1 | 2.3 | 0.77 | 330 10^3/M/min | 
14 | C=CC(=O)NCCCC[C@H](NC(=O)Cc1ccccc1Cl)C(=O)N1CCN(C(=O)[C@@H](C)NC(=O)c2cccc3ccccc23)CC1 |  |  |  | Ratio [4]: 170 10^3/M/min
15 | C=CC(=O)NCCCC[C@H](NC(=O)Cc1ccccc1Cl)C(=O)N1CCN(C(=O)[C@H](C)NC(=O)c2cccc3ccccc23)CC1 | 9.3 | 1.97 | 211 10^3/M/min | 
16 | C=CC(=O)NCCCC[C@H](NC(=O)Cc1ccccc1C)C(=O)N1CCN(C(=O)[C@H](C)NC(=O)c2cccc3ccccc23)CC1 | 9.5 | 3.95 | 418 10^3/M/min | 
17 | C=CC(=O)NCCCC[C@H](NC(=O)Cc1ccccc1Br)C(=O)N1CCN(C(=O)[C@@H](Cc2ccccc2)NC(=O)c2cccc3ccccc23)CC1 |  |  |  | Ratio [4]: 132 10^3/M/min
18 | C=CC(=O)NCCCC[C@H](NC(=O)OCc1ccccc1)C(=O)N1CCN(C(=O)[C@H](Cc2ccccc2)NC(=O)c2cccc3ccccc23)CC1 | 2.1 | 0.99 | 470 10^3/M/min | 
19 | C=CC(=O)NCCCC[C@H](NC(=O)OCc1ccccc1)C(=O)N1CCN(C(=O)CNC(=O)c2cccc3ccccc23)CC1 | 0.3 | 0.16 | 513 10^3/M/min | Papp A→B [5]: 0.55 ×10⁻⁶ cm/s; Papp B→A [6]: 8.43 ×10⁻⁶ cm/s; efflux ratio (MDR1): 15.5; logP [7]: 2.99
20 | C=CC(=O)NCCCC[C@H](NC(=O)Cc1ccccc1Br)C(=O)N1CCN(C(=O)[C@H](Cc2ccccc2)NC(=O)c2cccc3ccccc23)CC1 | 1.3 | 0.24 | 182 10^3/M/min | 
21 | C=CC(=O)NCCCC[C@H](NC(=O)OCc1ccccc1)C(=O)N1CCN(C(=O)[C@@H](NC(=O)c2cccc3ccccc23)C(C)C)CC1 | 2.9 | 0.79 | 272 10^3/M/min | 
22 | C=CC(=O)NCCCC[C@H](NC(=O)Cc1ccc(F)cc1F)C(=O)N1CCN(C(=O)[C@H](C)NC(=O)c2cccc3ccccc23)CC1 | 5.1 | 1.16 | 225 10^3/M/min | 
23 | C=CC(=O)NCCCC[C@H](NC(=O)Cc1ccccc1Cl)C(=O)N1CCN(C(=O)[C@@H](Cc2ccccc2)NC(=O)c2cccc3ccccc23)CC1 |  |  |  | Ratio [4]: 127 10^3/M/min
24 | C=CC(=O)NCCCC[C@H](NC(=O)Cc1ccccc1Br)C(=O)N1CCN(C(=O)[C@H](C)NC(=O)c2cccc3ccccc23)CC1 | 9.8 | 2.69 | 275 10^3/M/min | 
25 | C=CC(=O)NCCCC[C@H](NC(=O)OCc1ccccc1)C(=O)N1CCN(C(=O)[C@@H](Cc2ccccc2)NC(=O)c2cccc3ccccc23)CC1 | 1 | 0.8 | 760 10^3/M/min | Papp A→B [5]: 0.06 ×10⁻⁶ cm/s; Papp B→A [6]: 5.46 ×10⁻⁶ cm/s; efflux ratio (MDR1): 96.7; logP [7]: 2.73; Activity (SCC-13 [8]): inactive; inhibition (SCC-13 [9]): Active
26 | C=CC(=O)NCCCC[C@H](NC(=O)Cc1ccccc1OC)C(=O)N1CCN(C(=O)[C@H](C)NC(=O)c2cccc3ccccc23)CC1 | 6 | 1.52 | 252 10^3/M/min | 
27 | C=CC(=O)NCCCC[C@H](NC(=O)Cc1ccccc1C)C(=O)N1CCN(C(=O)[C@@H](C)NC(=O)c2cccc3ccccc23)CC1 | 14.9 | 5.59 | 374 10^3/M/min | 
28 | C=CC(=O)NCCCC[C@H](NC(=O)OCc1ccccc1)C(=O)N1CCN(C(=O)[C@H](C)NC(=O)c2cccc3ccccc23)CC1 | 2.3 | 1.4 | 610 10^3/M/min | 
